Rtt109 HAT inh: C. albicans Rtt109 histone acetyltransferase inhibition. hit rate 0.16% among 330,000. Q5AAJ8. purified Rtt109/Vps75, ThioGlo CoA-SH fluorescence, 4 h. inhibition, % at 34.9 µM;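 active = inhibition of at least 50% in every replicate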
Target sequence (Q5AAJ8 whole entry, looked up): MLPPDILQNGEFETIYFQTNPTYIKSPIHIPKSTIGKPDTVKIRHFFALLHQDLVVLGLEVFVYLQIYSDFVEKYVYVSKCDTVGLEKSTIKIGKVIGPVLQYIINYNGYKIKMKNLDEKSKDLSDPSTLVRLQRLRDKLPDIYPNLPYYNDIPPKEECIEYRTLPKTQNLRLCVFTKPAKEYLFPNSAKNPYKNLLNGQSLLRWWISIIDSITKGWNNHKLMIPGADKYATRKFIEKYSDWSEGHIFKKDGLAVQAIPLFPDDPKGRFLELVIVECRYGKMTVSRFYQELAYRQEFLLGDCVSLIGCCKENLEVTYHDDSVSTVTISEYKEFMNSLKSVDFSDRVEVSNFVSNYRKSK
PfHsp90 set2: growth inhibition of yeast expressing Plasmodium Hsp90 | S. cerevisiae expressing PfHsp90, BacTiter-Glo ATP, 48 h; yeast lacking PDR1 and PDR3 efflux regulators | inhibition, % at 9.4 µM | AID 504621 | hit rate 0.32% among 310,000;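 active = every replicate shows inhibition above about 80%, whatever the replicate mean, limit read from the data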;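 also: 0% = DMSO neutral controls and 100% = 20 µM radicicol positive controls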
PAX8 reporter: lowers PAX8-driven luciferase in RMG-I cells. AID 652154. inhibition, % at 12.6 µM. RMG-I TPO-luciferase reporter, SteadyGlo, 24 h. hit rate 1.2% among 360,000;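 active = mean replicate inhibition at least 60% with every replicate also reaching 60%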;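 also: luciferase light reporting Pax8 driven TPO promoter activity; plate controls were median of neutral control wells for no effect and mitoxantrone controls for full effect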
Env fusion inh: HIV envelope-mediated fusion inhibition; HeLa-JRFL Env/CEM21 cell fusion, luciferase; inhibition, % at 12.3 µM; hit rate 1.1% among 360,000;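 active = mean replicate inhibition score of at least 50 and every replicate individually at or above 50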;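 also: 0% = plate neutral controls and 100% = maraviroc near 300 nM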
Arr AP2 block: human beta-arrestin and AP2 interaction inhibition | FITC-arrestin peptide / GST-AP2 beads, flow cytometry; AP2 beta2 appendage carries R879A mutation | inhibition, % at 10 µM | hit rate 0.31% among 340,000 | AID 504490;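 active = inhibition above a set limit, near 3 SD of compounds lacking own fluorescence, cut at about 54% in these data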;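 also: plate controls were DMSO wells for no effect and 5 µM unlabelled arrestin peptide for full effect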
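System: GST-AP2 R879A bound to glutathione beads, E. coli-expressed. Also added: 50 nM FITC-arrestin peptide. Schedule: compound with beads 12 min RT, then probe 1 h RT. Signal: bead flow cytometry, FITC channel. Read-out basis: percent response.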
Glyco luc inh: N-linked glycosylation inhibition; D54 ERlucT glycosylation luciferase reporter, 24 h; percent of 100 nM tunicamycin response; reporter increase, % at 12.5 µM; hit rate 0.23% among 360,000;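 active = mean luciferase reporter signal, scaled so untreated is 0 and the glycosylation-blocking control 100, at or above a set limit in every replicate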;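 also: luciferase carries N-glycosylation sites so blocking glycosylation raises the light; 0% = median of neutral control wells and 100% = median of 100 nM tunicamycin wells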
* hit, by the source's call; i = inactive; ? = inconclusive; / = no result given; [ ] = remark or other dose. This is a sample that favours compounds with a hit; in the whole collection about 2.3% have one here.

SMILES	Rtt109 HAT inh	PfHsp90 set2	PAX8 reporter	Env fusion inh	Arr AP2 block	Glyco luc inh
O=C1CC(c2ccccc2)c2ccccc21 (centres undefined)	-5	-18	0	14	0	1
Cc1ccc(S(=O)(=O)Nc2ccc3c(c2)C(=O)N([C@H](C)CO)C[C@H](C)[C@@H](CN(C)S(=O)(=O)c2ccc(F)cc2)OCCCC[C@H](C)O3)cc1	/	/	86*	-22[16.7 µM]	/	/
O=C(Nc1ccc(N2CCN(C(=O)c3ccc(Cl)cc3)CC2)cc1)c1ccc2c(c1)OCCO2	4	-1	/	86*	19	-13
CCCC(=O)Nc1ccc2c(c1)C(=O)N(C)C[C@H](OC)[C@H](C)CN(Cc1ccccn1)[C@@H](C)CO2	/	/	-4	/	/	/
CC(=O)N(C)C[C@@H]1Oc2cc(C#CCN(C)C)ccc2S(=O)(=O)N([C@@H](C)CO)C[C@H]1C	/	/	/	-8[16.7 µM]	/	/
COc1ccc(C(=O)NNC(=O)Cc2nc3ccccc3n2C)cc1	-4	-3	68*	15	4	1
C[C@@]12C(=O)N(c3cccc(Cl)c3)C(=O)N1[C@H](c1ccc(Cl)cc1)[C@@H]1C(=O)N(C3CCCCC3)C(=O)[C@@H]12	8	0	11	103*	7	1
COc1ccc(-c2cnc3c(c2)C(=O)N([C@H](C)CO)C[C@H](C)[C@H](CN(C)C(=O)Nc2cccc4ccccc24)O3)cc1	/	/	/	3[16.7 µM]	/	/
CN(c1ccccc1)S(=O)(=O)c1ccc(Cl)c(C(=O)Nc2ccc(N3CCOCC3)cc2)c1	15	-10	9	7	4	-11
CCCS(=O)(=O)NC(=O)C1(C)CCCN(C(=O)COc2ccc(Cl)cc2Cl)C1 (centres undefined)	/	/	/	2	/	1
NNC(=O)c1[nH]c2ccc(Cl)cc2c1-c1ccccc1	-1	16	66*	-206	9	?
Cc1ccc(NC(=O)CSc2nn(-c3ccc(Cl)cc3)c(=S)s2)cc1S(=O)(=O)N(C)C	1	-12	-10	83*	27	-5
CCCN1C[C@H](C)[C@H](OC)CN(C)C(=O)c2cc(NC(=O)c3cnccn3)ccc2OC[C@@H]1C	/	/	/	2[16.7 µM]	/	/
N#CC(=C1C=CC(=NO)C(Cl)=C1)c1ccc(Cl)cc1	2	-37	14	-8	-12	3
COc1cccc(-c2ccc3c(c2)O[C@H](CN(C)C)[C@@H](C)CN([C@H](C)CO)S3(=O)=O)c1	/	/	/	9[16.7 µM]	/	/
CCN(C[C@H]1N[C@@](C)(C(=O)OC)[C@H]2C(=O)N(Cc3ccccc3)C(=O)[C@@H]12)S(=O)(=O)c1ccc(C(C)(C)C)cc1	-3	10	3	84*	-6	-3
CC1(C)Cc2cccc(Oc3cc(NN4CCCCC4)c([N+](=O)[O-])cc3[N+](=O)[O-])c2O1	1	14	6	72*	24	-10
C[C@@H]1CN([C@H](C)CO)C(=O)c2cc(NC(=O)Nc3ccc(F)cc3)ccc2O[C@@H](C)CCCCO[C@H]1CN(C)C(=O)Nc1ccc(C(F)(F)F)cc1	/	/	87*	39[16.7 µM]	/	/
CC(C)NC(=O)Nc1ccc2c(c1)C(=O)N([C@@H](C)CO)C[C@@H](C)[C@@H](CN(C)C(=O)CCCN(C)C)OCCCC[C@H](C)O2	/	/	-7	-9[16.7 µM]	/	/
N#C[C@H]1[C@@H](c2ccc(-c3cccc(F)c3)cc2)[C@H](CO)N1C(=O)NC1CCCC1	/	/	6	9[16.7 µM]	/	/
Cc1ccc(SCc2cc(=O)[nH]c(/N=C(\N)Nc3ccccc3Sc3ccccc3)n2)cc1	-1	-5	-14	8	35	1
CCC(=O)NC(c1ccc(OC)c(OC)c1)c1cc(Cl)c2cccnc2c1O (centres undefined)	-2	-35	56	?	-10	-14
C[C@@H]1CN([C@H](C)CO)S(=O)(=O)c2ccc(C3=CCCC3)cc2O[C@@H]1CN(C)C(=O)c1ccccc1	/	/	/	49[16.7 µM]	/	/
Cc1ccc2nc(NC(=O)c3ccccn3)sc2c1	3	19	72*	37	45	-23
C[C@@H]1CCCCO[C@H](CN(C)Cc2ccccc2)[C@H](C)CN([C@H](C)CO)C(=O)c2cc(NC(=O)Nc3ccc(F)cc3)ccc2O1	/	/	21	-42[16.7 µM]	/	/

Source: PubChem BioAssay
